SMILES strings stand for the structures.

The text below walks through data of ChEMBL document CHEMBL4038334, “Coumarin versus Chromone Monoamine Oxidase B Inhibitors: Quo Vadis?” (J Med Chem, 2017).

Data set [1] concerns the target T1, Amine oxidase [flavin-containing] B (Homo sapiens, UniProt P27338).
T1 sequence (P27338 whole entry): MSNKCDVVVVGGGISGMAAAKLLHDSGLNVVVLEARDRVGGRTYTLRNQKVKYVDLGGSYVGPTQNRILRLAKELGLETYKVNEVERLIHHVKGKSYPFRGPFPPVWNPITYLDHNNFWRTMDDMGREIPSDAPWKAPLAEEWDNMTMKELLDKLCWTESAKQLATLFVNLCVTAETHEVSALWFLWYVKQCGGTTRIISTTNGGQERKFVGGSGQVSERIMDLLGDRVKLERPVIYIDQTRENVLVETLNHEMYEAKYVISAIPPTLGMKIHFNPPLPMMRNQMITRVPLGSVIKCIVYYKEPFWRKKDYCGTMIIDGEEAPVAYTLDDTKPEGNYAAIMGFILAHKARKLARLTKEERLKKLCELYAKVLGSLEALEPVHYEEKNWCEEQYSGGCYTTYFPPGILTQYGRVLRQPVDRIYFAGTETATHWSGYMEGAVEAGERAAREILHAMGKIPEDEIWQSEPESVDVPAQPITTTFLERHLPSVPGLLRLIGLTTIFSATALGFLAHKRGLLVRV
The experiment in a line: biochemical. The format is cell-based.

The species named for data set [2] is Homo sapiens. The experiment in a line: Selectivity index, ratio of IC50 for human recombinant microsomal MAOA to IC50 for human recombinant microsomal MAOB.
Data set [3] has as its target T2, Amine oxidase [flavin-containing] A (Homo sapiens, UniProt P21397).
T2 sequence (P21397 whole entry): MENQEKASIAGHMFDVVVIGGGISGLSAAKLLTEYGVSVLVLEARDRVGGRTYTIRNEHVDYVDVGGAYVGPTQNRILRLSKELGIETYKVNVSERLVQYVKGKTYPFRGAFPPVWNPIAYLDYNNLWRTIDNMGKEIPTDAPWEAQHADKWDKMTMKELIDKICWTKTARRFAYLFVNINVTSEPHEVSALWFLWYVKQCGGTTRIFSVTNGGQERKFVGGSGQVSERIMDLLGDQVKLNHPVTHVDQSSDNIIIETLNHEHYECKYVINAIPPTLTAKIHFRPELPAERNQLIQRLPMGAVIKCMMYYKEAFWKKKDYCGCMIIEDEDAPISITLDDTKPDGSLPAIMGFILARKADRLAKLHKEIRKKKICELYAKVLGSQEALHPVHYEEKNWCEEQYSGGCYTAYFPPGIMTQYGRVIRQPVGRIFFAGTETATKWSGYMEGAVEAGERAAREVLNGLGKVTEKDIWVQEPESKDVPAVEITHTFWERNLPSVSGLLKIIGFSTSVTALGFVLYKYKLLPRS
Description: Inhibition of human recombinant microsomal MAOA expressed in baculovirus infected BTI-TN-5B1- 4 cells using p-tyramine as substrate assessed as decrease in H2O2 production at 100 uM after 15 mins by amplex red-based fluorescence assay. The conditions noted are these: 0.25 h.

In data set [4] the target is T1, Amine oxidase [flavin-containing] B. Description: Reversible inhibition of human recombinant microsomal MAOB expressed in baculovirus infected BTI-TN-5B1- 4 cells assessed as decrease in H2O2 production at 40 nM after 15 mins by amplex red-based fluorescence assay. The conditions noted are these: 0.25 h, 0.04 µM.
Data set [5] shares this target. Description: Noncompetitive inhibition of human recombinant microsomal MAOB expressed in baculovirus infected BTI-TN-5B1- 4 cells using p-tyramine as substrate assessed as decrease in H2O2 production by Lineweaver-Burk plot analysis. A digest of the protocol:
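Substrate-dependent kinetic experiments on hMAO-B. Inhibition mode was read from Lineweaver-Burk plots, and Ki was calculated from the corresponding Dixon plots.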

Data set [6] has the same target. The experiment in a line: Binding affinity to human recombinant microsomal MAOB expressed in baculovirus infected BTI-TN-5B1- 4 cells assessed as decrease in H2O2 production at 12.5 nM after 15 mins by amplex red-based fluorescence assay. The conditions noted are these: 0.25 h, 0.0125 µM.
Data set [7] has the same target. Description: Reversible inhibition of human recombinant microsomal MAOB expressed in baculovirus infected BTI-TN-5B1- 4 cells assessed as decrease in H2O2 production at 12.5 nM after 60 mins by amplex red-based fluorescence assay. As to conditions: 1 h, 0.0125 µM; call rule not given here.

Turning to `COc1ccc2occ(C(=O)Nc3ccccc3)c(=O)c2c1`, 41.8 nM corresponded to half-maximal inhibition in data set [1] (IC50). Besides, the Ratio IC50 in data set [2] is more than 2390. Besides, in data set [3], the “inhibition (INH)” value was “Not Active”.
On the same counts, the results for `Cc1cccc(NC(=O)c2coc3ccc(C)cc3c2=O)c1` are 17.1 nM, more than 5850 and “Not Active”.
On the same counts, the results for `Cc1ccc2oc(=O)c(C(=O)Nc3cccc(O)c3)cc2c1` are 45.4 nM, more than 2200 and “Not Active”.
The corresponding values for `COc1ccc2occ(C(=O)Nc3cccc(O)c3)c(=O)c2c1` are 113 nM, more than 881 and “Not Active”.
The compound `Cc1ccc(NC(=O)c2cc3cc(C)ccc3oc2=O)cc1` gave an IC50 in data set [1] of 13.9 nM. Besides, the Ratio IC50 in data set [2] was more than 7190. The “inhibition (INH)” value in data set [3] is reported as “Not Active”.
`COc1ccc2occ(C(=O)Nc3ccc(Cl)cc3)c(=O)c2c1` displayed an IC50 in data set [1] of 10.3 nM. The Ratio IC50 in data set [2] is more than 9700. For the same compound, the “inhibition (INH)” value in data set [3] is reported as “Not Active”.
On the same counts, the results for `Cc1ccc2occ(C(=O)Nc3cccc(O)c3)c(=O)c2c1` are 78.2 nM, more than 1280 and “Not Active”.
`COc1ccc2oc(=O)c(C(=O)Nc3ccc(C)cc3)cc2c1`: in data set [1], the IC50 was determined as 19.4 nM. In addition, in data set [2], the Ratio IC50 was more than 5150. Besides, the “inhibition (INH)” value in data set [3] is “Not Active”.
On the same counts, the results for `COc1ccc2occ(C(=O)Nc3cccc(C)c3)c(=O)c2c1` are 21.8 nM, more than 4590 and “Not Active”.
Regarding `COc1ccc2oc(=O)c(C(=O)Nc3cccc(O)c3)cc2c1`, the half-maximal inhibitory concentration (IC50) in data set [1] was found to be 229 nM. For the same compound, the Ratio IC50 in data set [2] is more than 447. Further, the “inhibition (INH)” value in data set [3] is on record as “Not Active”.
Turning to `Cc1ccc2oc(=O)c(C(=O)Nc3ccccc3)cc2c1`, the IC50 in data set [1] was 15.3 nM. Besides, in data set [2], the Ratio IC50 was more than 6530. In addition, the “inhibition (INH)” value in data set [3] is “Not Active”.
On the same counts, the results for `Cc1ccc2occ(C(=O)Nc3ccc(O)cc3)c(=O)c2c1` are 513 nM, more than 195 and “Not Active”.
As for `Cc1cccc(NC(=O)c2cc3cc(C)ccc3oc2=O)c1`, half-maximal inhibition in data set [1] (IC50) was put at 7.52 nM. The Ratio IC50 in data set [2] was more than 13300. In data set [3], the “inhibition (INH)” value is listed as “Not Active”.
The corresponding values for `Cc1ccc(NC(=O)c2coc3ccc(C)cc3c2=O)cc1` are 152 nM, more than 660 and “Not Active”.
In the case of `COc1ccc2oc(=O)c(C(=O)Nc3ccc(O)cc3)cc2c1`, the “inhibition (INH)” value in data set [3] was “Not Active”.
On to `Cc1ccc2oc(=O)c(C(=O)Nc3ccc(Cl)cc3)cc2c1`, for which half-maximal inhibition in data set [1] (IC50) required 11.1 nM. Besides, the Ratio IC50 in data set [2] was more than 9030. The “inhibition (INH)” value in data set [3] was “Not Active”.
Regarding `Cc1ccc2occ(C(=O)Nc3ccccc3)c(=O)c2c1`, the half-inhibitory concentration (IC50) in data set [1] was determined as 21.4 nM. For the same compound, in data set [2], the Ratio IC50 is more than 4680. Also, the “inhibition (INH)” value in data set [3] is “Not Active”.
As to `C[C@H](NCc1ccc(OCc2cccc(F)c2)cc1)C(N)=O` [SAFINAMIDE], the “inhibition (INH)” value in data set [4] was “Active”; in data set [3] it was “Not Active”.
`COc1ccc2occ(C(=O)Nc3ccc(C)cc3)c(=O)c2c1`: it took 211 nM to reach half-maximal inhibition in data set [1] (IC50). Besides, in data set [2], the Ratio IC50 is more than 474. Also, the “inhibition (INH)” value in data set [3] is on record as “Not Active”.
On the same counts, the results for `COc1ccc2oc(=O)c(C(=O)Nc3ccccc3)cc2c1` are 5.95 nM, more than 16800 and “Not Active”.
As for `Cc1ccc2occ(C(=O)Nc3cccc(Cl)c3)c(=O)c2c1`, the Ki in data set [5] was determined as 2.69 nM. For the same compound, 4.2 nM corresponded to half-maximal inhibition in data set [1] (IC50). In addition, in data set [2], the Ratio IC50 was more than 23800. Besides, in data set [6], the result was Active. For the same compound, the entries for the “inhibition (INH)” value in data set [3] and in data set [7] were “Not Active” and “Active”, respectively.
Consider `COc1ccc2occ(C(=O)Nc3ccc(O)cc3)c(=O)c2c1`, for which half-maximal inhibition in data set [1] (IC50) required 674 nM. In addition, the Ratio IC50 in data set [2] is more than 148. Also, in data set [3], the “inhibition (INH)” value was “Not Active”.
On the same counts, the results for `COc1ccc2oc(=O)c(C(=O)Nc3cccc(C)c3)cc2c1` are 47.2 nM, more than 2120 and “Not Active”.
On the same counts, the results for `COc1ccc2oc(=O)c(C(=O)Nc3ccc(Cl)cc3)cc2c1` are 18.9 nM, more than 5290 and “Not Active”.
The corresponding values for `Cc1ccc2oc(=O)c(C(=O)Nc3ccc(O)cc3)cc2c1` are 622 nM, more than 161 and “Not Active”.
`Cc1ccc2occ(C(=O)Nc3ccc(Cl)cc3)c(=O)c2c1` gave a half-maximal inhibitory concentration (IC50) in data set [1] of 45.4 nM. In data set [2], the Ratio IC50 was more than 2200. Also, the “inhibition (INH)” value in data set [3] is “Not Active”.
On to `Cc1ccc2oc(=O)c(C(=O)Nc3cccc(Cl)c3)cc2c1`, for which the Ki in data set [5] is 1.17 nM. In data set [1], the IC50 came to 5.07 nM. The Ratio IC50 in data set [2] was more than 19700. In addition, in data set [6], the result was Active. Also, the figures for the “inhibition (INH)” value in data set [3] and in data set [7] were “Not Active” and “Active”, respectively.
In data set [1], `COc1ccc2occ(C(=O)Nc3cccc(Cl)c3)c(=O)c2c1` displayed an IC50 of 3.94 nM. Also, the Ratio IC50 in data set [2] was more than 25400. Besides, the “inhibition (INH)” value in data set [3] was “Not Active”.
On the same counts, the results for `COc1ccc2oc(=O)c(C(=O)Nc3cccc(Cl)c3)cc2c1` are 9.03 nM, more than 11100 and “Not Active”.
